Test results from ChEMBL document CHEMBL1145455, “Cytotoxic withanolides from the flowers of Datura metel” (J Nat Prod, 2007).

What was measured:
Type in all cases: functional, cell-based
BGC-823 = test: Cytotoxicity against human BGC823 cells after 48 hrs; conditions: BGC-823, 48 h
Method in brief: (§1)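 MTT colorimetric assay. Cells were kept in RPMI-1640 with 10% fetal bovine serum at 37 °C, 5% CO2, humidified. They were seeded at 6 × 10^4 cells/mL and allowed to attach for 24 h. Diluted samples were then added for 48 h. MTT (0.5 mg/mL) was added for 3 h, and optical density was read at 550 nm.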

A549 = test: Cytotoxicity against human A549 cells after 48 hrs; conditions: A549, 48 h; method in brief: as §1
K562 = test: Cytotoxicity against human K562 cells after 48 hrs; conditions: K562, 48 h; method in brief: as §1

SMILES | IC50 (BGC-823) [nM] | IC50 (A549) [nM] | IC50 (K562) [nM]
C=C1C(=O)O[C@@H]2C[C@@]1(C)OC[C@H]2C1CCC2C3C[C@H]4OC(=O)CC=CC4=C(C)C3CCC21C (stereo partly drawn) [1,10-SECO-WITHAMETELIN B] | > 10000 | > 10000 | > 10000
C=C1C(=O)O[C@@H]2C[C@@]1(C)OC[C@H]2C1CCC2C3C[C@H](O)[C@]4(O)CC=CC(=O)C4(C)C3CCC21C (stereo partly drawn) [WITHMETELIN O] | > 10000 | > 10000 | > 10000
C=C1C(=O)O[C@@H]2C[C@]1(C)OC[C@H]2[C@H]1CC[C@H]2[C@@H]3CC=C4CC=CC(=O)[C@]4(C)[C@H]3C[C@@H](O)[C@]12C [WITHAMETELIN L] | 1600 | 2000 | 550
CC1=C(CO[C@@H]2O[C@H](CO)[C@@H](O)[C@H](O)[C@H]2O)C(=O)O[C@@H]([C@@H](CO)C2CCC3C4C[C@@H](O)[C@@]5(O)CC=CC(=O)C5(C)C4CCC32C)C1 (stereo partly drawn) [WITHMETELIN P] | > 10000 | > 10000 | > 10000
C=C1C(=O)O[C@@H]2C[C@@]1(C)OC[C@H]2C1CCC2C3C[C@H]4O[C@]45CC=CC(=O)C5(C)C3C[C@@H](O)C21C (stereo partly drawn) [WITHAMETELIN I] | 1300 | 1200 | 50
COc1cccc2c1C(=O)c1c(O)c3c(c(O)c1C2=O)C[C@@](O)(C(=O)CO)C[C@@H]3O[C@H]1C[C@H](N)[C@H](O)[C@H](C)O1 [DOXORUBICIN] | 350 | 750 | 580
C=C1C(=O)O[C@@H]2C[C@@]1(C)OC[C@H]2C1CC[C@H]2[C@@H]3C[C@H]4O[C@]45C[C@H](O)CC(=O)C5(C)[C@H]3CCC12C (stereo partly drawn) | 1000 | 1700 | 460
C=C1C(=O)O[C@@H]2C[C@@]1(C)OC[C@H]2C1CCC2C3CC=C4C=CCC(=O)C4(C)C3C[C@@H](O)C21C (stereo partly drawn) [WITHAMETELIN M] | > 10000 | > 10000 | > 10000
C=C1C(=O)O[C@@H]2C[C@@]1(C)OC[C@H]2C1CCC2C3C[C@@H](O)C4=CC=CC(=O)C4(C)C3C[C@@H](O)C21C (stereo partly drawn) [WITHAMETELIN K] | 1900 | 3500 | 120
C=C1C(=O)O[C@@H]2C[C@@]1(C)OC[C@H]2C1CCC2C3C[C@@H](O)[C@@]4(O)CC=CC(=O)C4(C)C3C[C@@H](O)C21C (stereo partly drawn) [WITHAMETELIN J] | 5200 | > 10000 | 2500
C=C1C(=O)O[C@@H]2C[C@@]1(C)OC[C@H]2C1CCC2C3C[C@H]4OC(=O)CC=CC4=C(C)C3C[C@@H](O)C21C (stereo partly drawn) [12BETA-HYDROXY-1,10-SECO-WITHAMETELIN B] | > 10000 | > 10000 | > 10000
